Source: PubChem BioAssay
FLuc act counter: affects firefly luciferase, flagging false hits in luciferase stimulation screens; ATPlite luciferase biochemical, luminescence, 10 min; 0 = ATP-free wells, 1 = DMSO control; AID 1027; 200,000 tested, under 10 active; activation factor at 10 µM;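 active = luciferase activation factor, scaled between plate controls, of at least 2 with compound at 10 µM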
Target sequence (P08659 whole entry, looked up): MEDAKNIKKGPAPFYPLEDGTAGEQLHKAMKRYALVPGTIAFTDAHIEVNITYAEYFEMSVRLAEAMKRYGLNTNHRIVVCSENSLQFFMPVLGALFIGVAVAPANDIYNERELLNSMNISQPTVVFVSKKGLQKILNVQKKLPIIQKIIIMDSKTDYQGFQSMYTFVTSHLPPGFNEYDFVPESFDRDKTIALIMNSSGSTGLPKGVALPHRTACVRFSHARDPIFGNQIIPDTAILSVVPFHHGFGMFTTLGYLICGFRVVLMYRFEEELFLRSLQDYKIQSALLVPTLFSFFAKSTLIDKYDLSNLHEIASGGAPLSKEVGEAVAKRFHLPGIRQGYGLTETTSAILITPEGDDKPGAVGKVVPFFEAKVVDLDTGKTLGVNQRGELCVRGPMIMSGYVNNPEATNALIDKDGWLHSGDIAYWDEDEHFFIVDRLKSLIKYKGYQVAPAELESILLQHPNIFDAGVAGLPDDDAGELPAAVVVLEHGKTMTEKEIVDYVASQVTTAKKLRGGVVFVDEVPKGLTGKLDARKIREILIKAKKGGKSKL
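System: cell-free luciferase reagent; medium: PBS as buffer for the ATP substrate; doses: test compounds dosed from 2 mM stocks in 100% DMSO; incubation: 10 min, room temperature; measured by: luminescence from luciferase reaction; read-out: luciferase activation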
FLuc inhib CS: Photinus pyralis luciferase inhibition counter-screen; inhibition, % at 10 µM; ATPLite firefly luciferase biochemical luminescence, 10 min; P08659; 200,000 tested, 1.5% active;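 active = inhibition above about 50% when tested at 10 µM, limit read from the data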
PPC-1+TRAIL kill: PPC-1 cancer cell killing with TRAIL present; PPC-1 cells + TRAIL, ATPLite viability luminescence; cell killing (% activity), % at 4 µM or 5 µM; AID 1443; 220,000 tested, 0.41% active;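 active = cell killing above 50% in the first pass at 4 µM, then a duplicate retest at 5 µM averaging 50% or more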;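 note: plate controls were cells with TRAIL plus DMSO for no effect and medium-only wells lacking cells for full effect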
C8 TRAIL sens: caspase-8 TRAIL sensitization; AID 624354; 360,000 tested, 1% active; inhibition (viability loss, TRAIL sensitization), % at 10 µM; NB7+C8 cells + TRAIL, ATPlite viability luminescence;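 active = compounds causing at least 50% loss of cell viability in the single-dose screen, relative to plate controls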
* = called active by the depositor; · = no result shown. The list is not random: actives were taken first. Their share in the collection is about 1.6%.

SMILES | FLuc act counter | FLuc inhib CS | PPC-1+TRAIL kill | C8 TRAIL sens
CC(C)c1ccc(N(CC(=O)NCc2cccnc2)S(=O)(=O)c2ccccc2)cc1 | · | · | · | -0.9
COc1ccc(S(=O)(=O)N2CC(=O)Nc3ccccc32)cc1C | · | · | · | 0.1
O=C(Nc1ccc(N2CCCCC2)cc1)c1ccc2ccccc2n1 | 0.5 | 54.0* | 45.0 | 42.0
CC1(C)CC(=O)c2sc(NC(=O)c3ccco3)nc2C1 | 0.3 | 73.7* | 32.6 | 49.3
COc1cccc(NC(=O)CSc2nnc(-c3ccc(C)cc3)o2)c1 | 1.1 | -5.3 | 57.0* | 13.9
COc1ccc(NC(=O)c2ccccn2)cc1 | 0.1 | 90.1* | 76.3* | 73.8*
O=C(NCCc1ccccc1)C(=O)NCc1ccncc1 | 0.5 | 50.1* | 12.6 | -5.3
CCOC(=O)N1CCN(S(=O)(=O)N2CCCC(C(=O)NCCc3ccc(OCC)c(OCC)c3)C2)CC1 (configuration not stated) | · | · | · | 2.4
COC(=O)[C@@H]1Cc2c([nH]c3ccccc23)C(C)(C)N1C(=O)CCl | · | · | · | 95.6*
O=C(Nc1cc(Cl)ccc1Cl)c1ccco1 | · | · | · | 3.0
CCS(=O)(=O)Nc1cccc(-c2nc3cccnc3s2)c1 | · | · | -6.1 | -18.7
COc1ccccc1/C=N/N1C(=O)C2C3C=CC(CC3)C2C1=O (configuration not stated) | 0.9 | 13.6 | 8.2 | -1.5
Cc1cc(C(C)(C)C)cc(CN2CCN(S(=O)(=O)c3cccs3)CC2)c1O | · | · | · | 3.1
Cc1ccc(N2C(=O)c3ccccc3C2=O)nc1 | · | · | · | -2.3
Cc1ccc(SCc2cn3c(C)csc3n2)cc1 | 0.4 | 63.6* | 40.3 | 30.1
O=C(N/N=C/c1ccccn1)c1ccc(Br)cc1 | 0.2 | 82.3* | 19.6 | 49.0
COc1ccc(/C=N/Nc2nc3ccccc3c(=O)n2-c2ccccc2)cc1OC | 0.3 | 69.3* | 26.6 | 52.6*
CC(C)(C)c1ccc(C(=O)Nc2cccc3c(=O)[nH][nH]c(=O)c23)cc1 | 0.3 | 69.7* | 31.0 | 47.3
COc1cccc2oc3ccc(C#Cc4ccccn4)cc3c(=O)c12 | · | · | · | 69.2*
CC(=O)O[C@]1(C(C)=O)CC[C@H]2[C@@H]3C=CC4=CC(=O)C=C[C@]4(C)[C@H]3CC[C@@]21C | · | · | · | -6.6
COc1ccc(NC(=O)C2=Cc3cccc(OC)c3OC2)cc1 | 0.4 | 55.1* | 33.5 | 25.9
Cc1cc2nc(-c3ccc(SCC(=O)NC(C)C)nc3)[nH]c2cc1C | 0.5 | 50.9* | 30.3 | ·
c1ccc(Cc2noc(CN3CCN(CCOc4ccccc4)CC3)n2)cc1 | 1 | -1.5 | 10.3 | -1.5
COc1ccccc1NC(=O)Nc1ccc2c(c1)nnn2C | 0.7 | 34.4 | 39.8 | 54.2*
O=C(Nc1cccc(-c2ccc(N3CCOCC3)nn2)c1)c1ccc(F)cc1F | · | · | · | 51.2*
SMILES | FLuc act counter | FLuc inhib CS | PPC-1+TRAIL kill | C8 TRAIL sens
Cc1cc2nc(-c3ccc(SCC(=O)N4CCc5ccccc54)nc3)[nH]c2cc1C | 0.2 | 82.1* | 44.6 | 81.2*
NC(=O)c1c(NC(=O)c2cc3ccccc3o2)sc2c1CCC2 | 0.3 | 65.8* | 27.5 | 49.6*
CC(C)CC(=O)NN(C)c1nc(-c2ccccc2)nnc1C(F)(F)F | 1.1 | -5.6 | -21.4 | 25.3
COc1ccc(-c2nc(NC(=O)c3ccco3)sc2C)cc1 | · | · | · | 22.4
Cc1cc(C)n2nc(C(=O)Nc3ccc(S(=O)(=O)N4CCCC4)cc3)nc2n1 | · | · | 12.0 | -7.2
COC(=O)N/N=C/c1cc(C)n(-c2ccc(Br)cc2)c1C | · | · | 7.2 | 3.1
Cc1cccc(/C(N)=N/OC(=O)c2cccnc2)c1 | 0.4 | 64.5* | 20.7 | 2.9
COc1ccc(-c2cc3nc4n(c(=O)c3s2)CCC4)cc1 | 0.2 | 83.6* | -11.3 | 71.1*
COc1ccc(-c2cc(C(=O)N3CCCCCC3)no2)cc1 | · | · | · | 25.9
CC(C)n1c(CNC(=O)c2ccccc2F)nnc1SCC(=O)c1ccc(F)cc1 | · | · | · | -9.5
COCCN(C(=O)COC(=O)c1c(NC(C)=O)sc(C)c1C)c1c(N)n(Cc2ccccc2)c(=O)[nH]c1=O | · | · | · | 50.7*
CSc1nnc(-c2ccccc2SC)o1 | 1 | 1.9 | 5.2 | -6.2
Cc1ccc(NC(=O)c2cc(C)on2)cc1 | 0.5 | 45.3 | 17.0 | 24.3
Cc1cc(/C=N/NC(=O)c2cccs2)c(C)n1-c1cnccn1 | 0.5 | 54.9* | 17.9 | 14.8
CCCCn1nnnc1C1(C)CCC(=O)N1Cc1ccco1 (configuration not stated) | · | · | · | -0.1
CC(NC(=O)C1CCCN(S(=O)(=O)c2cccs2)C1)c1ccccc1 (configuration not stated) | 1 | 1.2 | -7.4 | -15.2
COCc1c(C(=O)Nc2nc(C)cs2)oc2ccccc12 | 0.9 | 5.3 | -0.3 | -8.6
Cn1cc([N+](=O)[O-])c(C(=O)Nc2ccc(C(=O)N3CCCCC3)cc2)n1 | 1 | -3.2 | -0.8 | 14.4
CCOc1ccc(NC(=O)CN(C)C(=O)c2ccccc2-n2cnnn2)cc1OCC | · | · | · | 10.3
Cc1ccc(OCCSCc2nnc(NC(=O)Nc3cccc(Cl)c3)s2)cc1 | 1.1 | -8.1 | 32.1 | 52.5*
O=C(C[C@H]1C[C@@H]2c3cc(NS(=O)(=O)c4ccccc4)ccc3O[C@@H]2[C@H](CO)O1)N1CCOCC1 | · | · | · | -8.1
Cc1noc(C)c1COC(=O)c1csc2c1CCC(C)C2 (configuration not stated) | · | · | · | -0.4
O=C1Nc2cc(C(=O)NCCN3CCCCCC3)ccc2S/C1=C/c1ccccc1F | · | · | · | 52.3*
N/C(Cc1ccc(Cl)c(Cl)c1)=N\OC(=O)c1cccs1 | 1 | -4.5 | 18.6 | 63.9*
O=C(NC(=S)N1CCCCC1CO)c1cc(Br)ccc1Cl (configuration not stated) | · | · | · | 10.5
SMILES | FLuc act counter | FLuc inhib CS | PPC-1+TRAIL kill | C8 TRAIL sens
O=C(/C=C/c1ccccc1)Nc1scc(-c2ccccc2)c1C(=O)O | 0.3 | 74.3* | 22.5 | 30.7
CC(C)(C)C(=O)Nc1ccc(NC(=O)c2ccco2)nc1 | · | · | · | 94.9*
CN1CC(=O)N2C(c3ccc(Cl)cc3)c3[nH]c4ccccc4c3C[C@H]2C1=O (some centres not stated) | · | · | · | 54.7*
N#C/C(=N\Nc1ccc(F)cc1)C(=N)N1CCCCCC1 | 0.4 | 59.1* | · | 30.8
N/C(=N\OC(=O)/C=C/c1ccccc1Cl)c1ccccn1 | 0.3 | 74.0* | 27.9 | 30.7
Cc1cccc(/C(N)=N/OC(=O)C23CC4CC(CC(C4)C2)C3)c1 | 0.4 | 62.0* | 10.4 | -0.5
O=C(Nc1ccccc1)Nc1ccc(C(=O)N2CCCC2)cc1 | 0.1 | 87.3* | 40.7 | 68.6*
COc1ccccc1-c1nnc(-c2ccc(C)cc2)o1 | · | · | · | 53.1*
COc1cccc(CN2CC(C(=O)NCc3cccc(N4CCCC4)c3)CCC2=O)c1 (configuration not stated) | · | · | · | -2.1
C[C@H](CO)N1C[C@H](C)[C@@H](CN(C)S(=O)(=O)c2ccccc2)Oc2c(NC(=O)NC3CCCCC3)cccc2C1=O | · | · | · | -10.4
